In ChEMBL document CHEMBL4819122, “Novel 4-(piperazin-1-yl)quinolin-2(1H)-one bearing thiazoles with antiproliferative activity through VEGFR-2-TK inhibition” (Bioorg Med Chem, 2021):
pIC50: −log10 of the molar value. Active and inactive are the calls of the source. The calls are words filed in the database; no cut-off is given here.

Tests used:
HCT-116 = test: Cytotoxicity against human HCT-116 assessed as growth inhibition at 10 uM by NCI protocol relative to control; assay type: functional; settings: read-out: GI
Outline: (§1)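 Run by NCI as a single-dose screen at 10 μM across the sixty-cell-line panel, which covers nine human tumour tissue types. The read-out is percent growth inhibition of treated cells relative to untreated cells.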

T47D = test: Cytotoxicity against human T47D cells assessed as reduction in cell viability after 3 hrs by MTT assay
LOX IMVI = test: Cytotoxicity against human LOX IMVI assessed as growth inhibition at 10 uM by NCI protocol relative to control; assay type: functional; settings: read-out: GI; outline: as §1
EKVX = test: Cytotoxicity against human EKVX assessed as growth inhibition at 10 uM by NCI protocol relative to control; assay type: functional; settings: read-out: GI; outline: as §1
UO-31 = test: Cytotoxicity against human UO31 assessed as growth inhibition at 10 uM by NCI protocol relative to control; assay type: functional; settings: read-out: GI
Outline: (§2)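 Run by the NCI under its standard protocol: one dose of 10 μM against a sixty-line panel from nine human tumour tissues. Result given as percent growth inhibition of treated cells relative to untreated cells.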

SK-MEL-5 = test: Cytotoxicity against human SK-MEL-5 assessed as growth inhibition at 10 uM by NCI protocol relative to control; assay type: functional; settings: read-out: GI; outline: as §1
NCI/ADR-RES = test: Cytotoxicity against human NCl/ADR-RES assessed as growth inhibition at 10 uM by NCI protocol relative to control; assay type: functional; settings: read-out: GI; outline: as §1
PC-3 = test: Cytotoxicity against human PC3 assessed as growth inhibition at 10 uM by NCI protocol relative to control; assay type: functional; settings: read-out: GI; outline: as §1
MDA-MB-435 = test: Cytotoxicity against human MDA-MB-435 assessed as growth inhibition at 10 uM by NCI protocol relative to control; assay type: functional, cell-based; outline: as §1
A549 = test: Cytotoxicity against human A549 assessed as growth inhibition at 10 uM by NCI protocol relative to control; assay type: functional; settings: read-out: GI; outline: as §1
HT-29 = test: Cytotoxicity against human HT29 assessed as growth inhibition at 10 uM by NCI protocol relative to control; assay type: functional; settings: read-out: GI; outline: as §1
NCI-H226 = test: Cytotoxicity against human NCI-H226 assessed as growth inhibition at 10 uM by NCI protocol relative to control; assay type: functional; settings: read-out: GI; outline: as §1
BT-549 = test: Cytotoxicity against human BT-549 assessed as growth inhibition at 10 uM by NCI protocol relative to control; assay type: functional; settings: read-out: GI; outline: as §1
SF-268 = test: Cytotoxicity against human SF-268 assessed as growth inhibition at 10 uM by NCI protocol relative to control; assay type: functional; settings: read-out: GI; outline: as §1
K562 = test: Cytotoxicity against human K-562 assessed as growth inhibition at 10 uM by NCI protocol relative to control; assay type: functional; settings: read-out: GI; outline: as §1
CCRF-CEM = test: Cytotoxicity against human CCRF-CEM assessed as growth inhibition at 10 uM by NCI protocol relative to control; assay type: functional; settings: read-out: GI; outline: as §1
SF-295 = test: Cytotoxicity against human SF-295 assessed as growth inhibition at 10 uM by NCI protocol relative to control; assay type: functional; settings: read-out: GI; outline: as §1
NCI-H23 = test: Cytotoxicity against human NCI-H23 assessed as growth inhibition at 10 uM by NCI protocol relative to control; assay type: functional; settings: read-out: GI; outline: as §1
786-0 = test: Cytotoxicity against human 786-0 assessed as growth inhibition at 10 uM by NCI protocol relative to control; assay type: functional; settings: read-out: GI; outline: as §1
SNB-75 = test: Cytotoxicity against human SNB-75 assessed as growth inhibition at 10 uM by NCI protocol relative to control; assay type: functional; settings: read-out: GI; outline: as §2
RPMI-8226 = test: Cytotoxicity against human RPMI-8226 assessed as growth inhibition at 10 uM by NCI protocol relative to control; assay type: functional; settings: read-out: GI; outline: as §1
OVCAR-8 = test: Cytotoxicity against human OVCAR-8 assessed as growth inhibition at 10 uM by NCI protocol relative to control; assay type: functional; settings: read-out: GI; outline: as §1
A498 = test: Cytotoxicity against human A498 assessed as growth inhibition at 10 uM by NCI protocol relative to control; assay type: functional; settings: read-out: GI; outline: as §1
MOLT-4 = test: Cytotoxicity against human MOLT-4 assessed as growth inhibition at 10 uM by NCI protocol relative to control; assay type: functional; settings: read-out: GI; outline: as §1
MDA-MB-231 = test: Cytotoxicity against human MDA-MB-231 assessed as growth inhibition at 10 uM by NCI protocol relative to control; assay type: functional; settings: read-out: GI; outline: as §1
OVCAR-3 = test: Cytotoxicity against human OVCAR-3 assessed as growth inhibition at 10 uM by NCI protocol relative to control; assay type: functional; settings: read-out: GI; outline: as §1
OVCAR-4 = test: Cytotoxicity against human OVCAR-4 assessed as growth inhibition at 10 uM by NCI protocol relative to control; assay type: functional; settings: read-out: GI; outline: as §1
DU-145 = test: Cytotoxicity against human DU-145 assessed as growth inhibition at 10 uM by NCI protocol relative to control; assay type: functional; settings: read-out: GI; outline: as §1
UACC-257 = test: Cytotoxicity against human UACC-257 assessed as growth inhibition at 10 uM by NCI protocol relative to control; assay type: functional; settings: read-out: GI; outline: as §2
MCF7 = test: Cytotoxicity against human MCF7 assessed as growth inhibition at 10 uM by NCI protocol relative to control; assay type: functional; settings: read-out: GI; outline: as §1
SR = test: Cytotoxicity against human SR assessed as growth inhibition at 10 uM by NCI protocol relative to control; assay type: functional; settings: read-out: GI; outline: as §2
SK-MEL-28 = test: Cytotoxicity against human SK-MEL-28 assessed as growth inhibition at 10 uM by NCI protocol relative to control; assay type: functional; settings: read-out: GI; outline: as §1
SK-OV-3 = test: Cytotoxicity against human SK-OV-3 assessed as growth inhibition at 10 uM by NCI protocol relative to control; assay type: functional; settings: read-out: GI; outline: as §1
SW-620 = test: Cytotoxicity against human SW-620 assessed as growth inhibition at 10 uM by NCI protocol relative to control; assay type: functional; settings: read-out: GI; outline: as §2
IGROV-1 = test: Cytotoxicity against human IGROVI assessed as growth inhibition at 10 uM by NCI protocol relative to control; assay type: functional; settings: read-out: GI; outline: as §1
HOP-92 = test: Cytotoxicity against human HOP-92 assessed as growth inhibition at 10 uM by NCI protocol relative to control; assay type: functional; outline: as §1
NCI-H522 = test: Cytotoxicity against human NCI-H522 assessed as growth inhibition at 10 uM by NCI protocol relative to control; assay type: functional; settings: read-out: GI; outline: as §1
SF-539 = test: Cytotoxicity against human […] assessed as growth inhibition at 10 uM by NCI protocol relative to control; assay type: functional; settings: read-out: GI; outline: as §1
KM12 = test: Cytotoxicity against human KM12 assessed as growth inhibition at 10 uM by NCI protocol relative to control; assay type: functional; settings: read-out: GI; outline: as §1
HL-60 = test: Cytotoxicity against human HL60 assessed as growth inhibition at 10 uM by NCI protocol relative to control; assay type: functional; settings: read-out: GI; outline: as §1
NCI-H460 = test: Cytotoxicity against human NCI-H460 assessed as growth inhibition at 10 uM by NCI protocol relative to control; assay type: functional; settings: read-out: GI; outline: as §1
SK-MEL-2 = test: Cytotoxicity against human SK-MEL-2 assessed as growth inhibition at 10 uM by NCI protocol relative to control; assay type: functional; settings: read-out: GI; outline: as §1
HCT-15 = test: Cytotoxicity against human HCT-15 assessed as growth inhibition at 10 uM by NCI protocol relative to control; assay type: functional; settings: read-out: GI; outline: as §1

O=C(CN1CCN(c2cc(=O)n(-c3ccccc3)c3ccccc23)CC1)Nc1nc(-c2ccccc2)cs1
inhibition of growth at 10 µM (HCT-116): 46.6%
pIC50 (T47D): 4.99
inhibition of growth at 10 µM (LOX IMVI): 50.5%
inhibition of growth at 10 µM (EKVX): 54.5%
inhibition of growth at 10 µM (UO-31): 58.4%
inhibition of growth at 10 µM (SK-MEL-5): 94.7%
inhibition of growth at 10 µM (NCI/ADR-RES): 37.3%
inhibition of growth at 10 µM (PC-3): 67.5%
growth inhibition (GI) (MDA-MB-435): inactive
inhibition of growth at 10 µM (A549): 43.8%
inhibition of growth at 10 µM (HT-29): 27%
inhibition of growth at 10 µM (NCI-H226): 51.8%
inhibition of growth at 10 µM (BT-549): 33%
inhibition of growth at 10 µM (SF-268): 20.8%
inhibition of growth at 10 µM (K562): 77.6%
inhibition of growth at 10 µM (CCRF-CEM): 60.4%
inhibition of growth at 10 µM (SF-295): 33.3%
inhibition of growth at 10 µM (NCI-H23): 39.2%
inhibition of growth at 10 µM (786-0): 10.7%
inhibition of growth at 10 µM (SNB-75): 28.4%
inhibition of growth at 10 µM (RPMI-8226): 53.8%
inhibition of growth at 10 µM (OVCAR-8): 30.2%
inhibition of growth at 10 µM (A498): 33.8%
inhibition of growth at 10 µM (MOLT-4): 82.2%
inhibition of growth at 10 µM (MDA-MB-231): 37.5%
inhibition of growth at 10 µM (OVCAR-3): 27.5%
inhibition of growth at 10 µM (OVCAR-4): 76.7%
inhibition of growth at 10 µM (DU-145): 27.3%
inhibition of growth at 10 µM (UACC-257): 51.5%
inhibition of growth at 10 µM (MCF7): 72.4%
inhibition of growth at 10 µM (SR): 48.7%
inhibition of growth at 10 µM (SK-MEL-28): 28.8%
inhibition of growth at 10 µM (SK-OV-3): 29.2%
inhibition of growth at 10 µM (SW-620): 31.4%
inhibition of growth at 10 µM (IGROV-1): 32.5%
growth inhibition (GI) (HOP-92): inactive
inhibition of growth at 10 µM (NCI-H522): 33.5%
inhibition of growth at 10 µM (SF-539): 22.9%
inhibition of growth at 10 µM (KM12): 37%
inhibition of growth at 10 µM (HL-60): 62.9%
inhibition of growth at 10 µM (NCI-H460): 67.8%
inhibition of growth at 10 µM (SK-MEL-2): 11.1%
inhibition of growth at 10 µM (HCT-15): 74.8%
